{"data": "Published values of several laboratories", "organism": "Staphylococcus aureus", "note": "Compare with care: the assays were run in different laboratories."}
{"SMILES": "CO[C@@H]1[C@@H](OC(N)=O)[C@@H](O)[C@H](Oc2ccc3c(O)c(NC(=O)c4ccc(O)c(CC=C(C)C)c4)c(=O)oc3c2C)OC1(C)C", "effect on": "microbial growth", "strain": "MRSA", "setting": "drug-resistant strain, clinical isolate", "endpoint": "MIC", "value": "0.25 µg/mL"}
{"SMILES": "COc1c(N2C[C@@H]3CCCN[C@@H]3C2)c(F)cc2c(=O)c(C(=O)O)cn(C3CC3)c12", "effect on": "microbial growth", "strain": "ATCC29213", "endpoint": "MIC", "value": "0.07 µM"}
{"SMILES": "CN[C@H](CC(C)C)C(=O)N[C@H]1C(=O)N[C@@H](CC(N)=O)C(=O)N[C@H]2C(=O)N[C@H]3C(=O)N[C@H](C(=O)N[C@H](C(=O)O)c4cc(O)cc(O)c4-c4cc3ccc4O)[C@H](O)c3ccc(c(Cl)c3)Oc3cc2cc(c3O[C@@H]2O[C@H](CO)[C@@H](O)[C@H](O)[C@H]2O[C@H]2C[C@](C)(N)[C@H](O)[C@H](C)O2)Oc2ccc(cc2Cl)[C@H]1O", "effect on": "microbial killing", "technique": "broth dilution", "strain": "MRSA", "setting": "drug-resistant strain", "endpoint": "MBC", "value": "0.67 µM"}
{"SMILES": "C[C@H]1COc2c(N3CCN(C)CC3)c(F)cc3c(=O)c(C(=O)O)cn1c23", "effect on": "microbial killing", "strain": "ATCCBAA1717 MRSA", "endpoint": "MBC", "value": "0.48 µg/mL"}
{"SMILES": "Oc1c(Cl)cc(Cl)cc1-c1[nH]c(Cl)c(Cl)c1Cl", "effect on": "microbial growth", "strain": "ATCC29213 MSSA", "endpoint": "MIC", "value": "0.29 µM"}
{"SMILES": "O=c1ccc2nc3ccc(OCc4ccc([N+](=O)[O-])o4)cc3oc-2c1", "effect on": "microbial growth", "time": "24 h", "endpoint": "MIC", "value": "> 32 µg/mL"}
{"SMILES": "C[C@@H]1CN2c3c(cc4c(N5C(=O)OC[C@@H]5C)noc4c3F)CC3(C(=O)NC(=O)NC3=O)[C@H]2[C@H](C)O1", "effect on": "microbial growth", "technique": "broth dilution", "strain": "ATCC29213", "endpoint": "MIC", "value": "1 µg/mL"}
{"SMILES": "CN[C@H](CC(C)C)C(=O)N[C@H]1C(=O)N[C@@H](CC(N)=O)C(=O)N[C@H]2C(=O)N[C@H]3C(=O)N[C@H](C(=O)N[C@H](C(=O)O)c4cc(O)cc(O)c4-c4cc3ccc4O)[C@H](O)c3ccc(c(Cl)c3)Oc3cc2cc(c3O[C@@H]2O[C@H](CO)[C@@H](O)[C@H](O)[C@H]2O[C@H]2C[C@](C)(N)[C@H](O)[C@H](C)O2)Oc2ccc(cc2Cl)[C@H]1O", "effect on": "microbial killing", "strain": "ATCCBAA1717 MRSA", "endpoint": "MBC", "value": "1.95 µg/mL"}
{"SMILES": "COc1c(N2CC3CCCNC3C2)c(F)cc2c(=O)c(C(=O)OCc3cnc([N+](=O)[O-])s3)cn(C3CC3)c12 (stereo not drawn)", "effect on": "microbial growth", "strain": "ATCC29213", "endpoint": "MIC", "value": "0.09 µM"}
